# This is a sample that favours compounds with a hit; in the whole collection about 3% have one here.
# NPY-Y2 antag – antagonists of human neuropeptide Y receptor Y2. P49146. NPY-Y2 expressing cells, antagonist mode. inhibition, % at 2.7 µM. hit rate 0.99% among 140,000. AID 793; in the data active means inhibition above about 17%;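 further: 0% = vehicle with agonist challenge and 100% = reference antagonist with challenge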
# Target sequence (P49146 whole entry, looked up): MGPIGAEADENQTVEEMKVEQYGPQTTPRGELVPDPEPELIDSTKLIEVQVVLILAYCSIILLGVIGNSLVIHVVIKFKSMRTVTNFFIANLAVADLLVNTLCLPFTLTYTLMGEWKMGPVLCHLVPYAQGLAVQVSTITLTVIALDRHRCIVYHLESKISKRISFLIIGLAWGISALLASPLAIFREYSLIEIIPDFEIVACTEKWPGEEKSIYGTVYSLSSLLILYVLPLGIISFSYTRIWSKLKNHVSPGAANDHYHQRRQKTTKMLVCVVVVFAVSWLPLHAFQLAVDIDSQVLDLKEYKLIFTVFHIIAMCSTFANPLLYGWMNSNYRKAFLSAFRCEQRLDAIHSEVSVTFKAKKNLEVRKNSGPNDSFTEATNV
# NPY1 pot ag – potentiators or agonists of human neuropeptide Y receptor Y1; NPY-Y1 expressing cells, potentiator/agonist activation; activation, % at 3.6 µM; hit rate 0.37% among 220,000; in the data active means activation above about 33%, passing the limit was not always enough;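 further: cells stimulated with NPY at EC10 then isoproterenol at EC100; 0% = low agonist plus stimulus and 100% = saturating agonist plus stimulus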
# NPY-Y1 antag – antagonists of human neuropeptide Y receptor Y1; P25929; HEK293-CNG Y1 cells, membrane potential fluorescence; NPY at EC95, then isoproterenol; inhibition, % at 3.6 µM; hit rate 1% among 200,000; AID 1040;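 active means inhibition above the campaign mean inhibition of all tested compounds plus 3 SD, cut at about 20% in these data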;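 further: 0% = DMSO wells given NPY plus isoproterenol and 100% = isoproterenol alone without NPY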
#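 Material: HEK293 Y1/CNG channel cell line; also added: NPY (25 nM), isoproterenol (1 µM), Ro 20-1724 (25 µM); doses: one concentration, 3.6 µM, in 0.4% DMSO; schedule: compound incubation 1 h at room temperature, readout 45 min post-stimulation; technique: membrane potential fluorescence; measure: fluorescence ratio normalized to % inhibition between controls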
# NPY2 pot ag – human NPY-Y2 potentiation or agonism, primary screen. P49146. cells expressing NPY-Y2, potentiator/agonist read-out. activation, % at 3.6 µM. hit rate 0.45% among 220,000. AID 1359; in the data active means activation above about 27%;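 further: cells stimulated with NPY near EC25 plus isoproterenol at EC100; 0% = vehicle plus submaximal agonist and 100% = vehicle plus saturating agonist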
# Hsp70 activator – Hsp70 transcriptional activation, primary screen; HeLa Hsp70 promoter luciferase reporter, luminescence; scaled: vehicle 0, proteasome-inhibitor control 100%; hit rate 0.04% among 200,000; activation, % at 10 µM;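 active means activation above the mean across all tested compounds plus 3 SD, cutoff set per campaign, cut at about 5.5% in these data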;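 further: 100% = MG132 at 30 µM as the positive control and 0% = DMSO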
# Wee1 degr inh – human Wee1 degradation inhibition, primary screen; P30291; HeLa Luc-Wee1K328M stability, luciferase luminescence; 100% = proteasome inhibitor MG132 effect; reporter increase, % at 5 µM; hit rate 1.2% among 220,000; AID 1321;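 active means activation above the mean of all tested compounds plus 3 SD, set per screening run, cut at about 8.8% in these data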;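 further: cells exposed to compound for 20 h before luminescence read; 0% = DMSO alone and 100% = MG132 at 30 µM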
# Active calls of the source: *; / = no result given.
SMILES,NPY-Y2 antag,NPY1 pot ag,NPY-Y1 antag,NPY2 pot ag,Hsp70 activator,Wee1 degr inh
COc1ccc(C(=O)N[C@H](C(=O)Nc2nc3ccccc3[nH]2)C(C)C)cc1,/,0,2,-15,2,9.0*
COc1ccc(CCNC(=O)c2cc(=O)n(C)c(=O)n2C)cc1OC,/,-12,0,-11,0,5
COc1ccc2cc(CCNC(=O)c3cccs3)c(=O)[nH]c2c1,0,-1,2,-10,0,9.5*
Cc1ccc(NC(=O)NC(=O)CN2C(=O)NC3(CCCCCCC3)C2=O)c(C)c1,5,40*,8,-6,0,0
Cc1cccc(C)c1Nc1c(-c2ccsc2)nc2ncccn12,-2,46*,-7,59*,0,-1
Cn1c(N=NC(=O)c2ccccc2)c(O)c2ccccc21,-1,15,-4,5,0,-1
CCCCP(=O)(CCCC)Cc1ccccc1O,3,19,4,-12,0,9.4*
CC(C)c1nnc(SCC(=O)NCc2ccco2)n1C,1,12,-4,-1,0,-1
CCCCN(C(C)=O)c1c(N)n(CCC)c(=O)n(CC(=O)Nc2cc(Cl)cc(Cl)c2)c1=O,/,11,1,4,0,12*
O=S(=O)(c1ccc(F)cc1)N1CCC2(CC1)OCCO2,/,21,0,17,0,-1
CN(C(=O)COc1ccc(S(=O)(=O)N2CCOCC2)cc1[N+](=O)[O-])C1CCS(=O)(=O)C1 (stereo not given),/,-4,/,3,/,0
CCCCN1C(=O)C(NC(C)=O)c2cc(Br)ccc21 (stereo not given),20*,14,27*,-4,0,3
Cc1cccc2nc(COc3ccc4ccccc4c3Br)cn12,/,1,/,-16,/,11*
Cc1cccc(NC2=C(NCCO)C(=O)c3ccccc3C2=O)c1,-6,20,-4,23,0,9.3*
CC(C)c1ccc(/C=C/C(=O)NCCCc2ccccc2)cc1,30*,-14,25*,-28,0,-1
CCOC(=O)c1ccc(NC(=O)CC2S/C(=N/N=C/c3c[nH]c4ccccc34)NC2=O)cc1 (stereo not given),-3,49*,-16,33*,0,4
ClC(/C=N/n1cnnc1)=C/c1ccccc1,/,19,/,8,/,1
Cc1cc(=O)[nH]c(SCc2cc(=O)n3nc(C)sc3n2)n1,1,-4,-4,-11,0,-2
O=C1OCCN1C(=O)[C@H]1[C@H](c2ccc([N+](=O)[O-])cc2)C(c2cccc(Cl)c2)=NN1c1ccccc1,-1,29,-7,31*,0,10*
CC1CCCN(CCCOc2ccc(Br)cc2Cl)C1 (stereo not given),/,-7,21*,-31,0,-2
CN(C)C(=O)N1CCC(C(=O)N2CCCC(C(=O)c3ccc(C(C)(C)C)cc3)C2)CC1 (stereo not given),/,0,-3,-4,0,-1
N#Cc1cnc(N)c(Br)c1,/,3,2,0,0,11*
Cc1n[nH]c(C)c1C(=O)CC1(O)C(=O)N(CCc2ccccc2)c2ccc(Cl)cc21 (stereo not given),1,8,-5,5,0,10*
CCOC(=O)N1CCC(NC(=O)CSCc2nc(-c3sccc3C)oc2C)CC1,2,-7,2,7,0,0
COC(=O)C1=C(C)NC2=C(C(=O)CCC2)C1c1cn(Cc2ccc(Cl)cc2Cl)nc1-c1ccccc1 (stereo not given),19*,-66,65*,-28,0,-1
SMILES,NPY-Y2 antag,NPY1 pot ag,NPY-Y1 antag,NPY2 pot ag,Hsp70 activator,Wee1 degr inh
CC1(C)OC(C)(C)/C(=C/Nc2ccc(O)cc2)C1=O,-1,-16,0,-13,0,9.9*
CS(=O)(=O)N1CCN(c2nc3ccc(Cl)cc3s2)CC1,/,1,/,4,/,4
O=C(NCCCn1ccnc1)/C(=C\c1cccnc1)NC(=O)c1ccco1,/,12,6,-5,0,-2
O=C(Nc1ccc(F)c(F)c1)c1cccnc1,1,-17,3,-19,-1,7
O=C(c1ccccc1)c1nn(-c2ccccc2)c2nnc(Cc3ccccc3)c(=O)n12,29*,-128,38*,-53,0,3
Cc1cccc(C)c1NC(=O)c1cccc(COc2cc(Cl)ccc2Cl)c1,8,-19,-4,-8,0,9.0*
CC(C)c1ccc(NC(=O)CSc2ncccc2C(=O)Oc2cccc([N+](=O)[O-])c2)cc1,-1,1,-1,-4,0,2
Cc1ccc(SCC(=O)Nc2cc([N+](=O)[O-])ccc2O)cc1,/,13,8,-10,0,4
Cc1cc(-c2nnc(SCC(=O)Nc3nccs3)o2)no1,/,3,/,14,/,-3
CCC(C)(C)n1nnnc1C(c1ccc(OC)c(OC)c1)N1CCN(c2cccc(OC)c2)CC1 (stereo not given),22*,-34,24*,-12,0,-1
Cc1ccc(S(=O)(=O)N2CCN(S(=O)(=O)c3ccc(C)cc3)C3OCCOC32)cc1 (stereo not given),2,20,4,-10,0,0
C/C(=N\NC(=O)c1nc2ccccn2c1C)c1cccc([N+](=O)[O-])c1,/,4,-1,4,0,-2
COc1cccc(C2C(C#N)=C(N)SC(c3ccccc3)C2[N+](=O)[O-])c1 (stereo not given),/,-9,1,-3,0,-2
N[C@@H](Cc1ccccc1)c1nnc(SCc2ccccc2Cl)o1,5,-12,1,9,0,0
CCCOc1ccc(Cc2c(Cl)nc(SC)nc2N(C)C)cc1,26*,-54,22*,-14,0,3
CCOC(=O)c1ccc(CC(=O)c2oc3cc(O)ccc3c2C)o1,5,-6,1,1,0,10*
Cc1c([N+](=O)[O-])ccc(S(=O)(=O)N2CCC(C(N)=O)CC2)c1C,2,16,-2,6,0,-3
O=C(N/N=C\C=C\c1ccc2c(c1)OCO2)C1COc2ccccc2O1 (stereo not given),9,0,20,-33,0,9.3*
CCCSC1=C(C#N)C2(CCCCC2)C(C#N)=C(N)N1,/,53*,-13,32*,0,-2
CCCc1[nH]nc2c1C1(CCOC1C)C(C#N)=C(N)O2 (stereo not given),0,10,3,-8,0,0
COc1ccc(OC)c(/C=C/C(=O)OCC(=O)c2c(N)n(C)c(=O)n(C)c2=O)c1,/,4,2,-8,0,-1
C#CCOCCOCCOCCNc1nc(N2CCN(C(=O)C([C@@H](C)CC)n3cc(C(N)CC(C)C)nn3)CC2)nc(N2CCN(C(=O)[C@H](CCC(=O)O)n3cc(C(N)Cc4ccc(O)cc4)nn3)CC2)n1 (stereo not given in full),/,13,-1,-2,0,11*
Cc1ccc(S(=O)(=O)CCC(=O)Nc2ccc3nc(C)sc3c2)cc1,4,-2,1,-8,0,11*
COCCNC(=O)C(=O)N/N=C(\C)CC(=O)Nc1cccnc1,/,-1,0,-19,0,1
COc1ccc(C(=O)c2nccc3ccccc23)cc1,/,5,2,3,0,10*
